From ChEMBL document CHEMBL4376859, “Prodrugs for nitroreductase-based cancer therapy-3: Antitumor activity of the novel dinitroaniline prodrugs/Ssap-NtrB enzyme suicide gene system: Synthesis, in vitro and in silico evaluation in prostate cancer” (Eur J Med Chem, 2020)
Calls of active or inactive are those of the source. The rule behind the calls is not given here.

Columns and labels:
[1] = Cytotoxicity against human HUVEC cells assessed as cell viability at 9 to 150 uM after 24 hrs by MTT assay relative to control; format: cell-based; conditions: read-out: Activity
Outline: (§1)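 Hep3B hepatoma, PC-3 prostate cancer and HUVEC (healthy control) cells were exposed to nitro compounds at 150, 75, 38, 19 and 9 µM for 24 h and 48 h. Viability was read by MTT assay, and IC50 values were derived from the growth inhibition curves.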

Hep 3B2 [2] = assay: Cytotoxicity against human Hep3B cells assessed as cell viability at 9 to 150 uM after 24 hrs by MTT assay relative to control; format: functional; outline: as §1
Hep 3B2 [3] = assay: Cytotoxicity against human Hep3B cells assessed as cell viability at 9 to 150 uM after 48 hrs by MTT assay relative to control; format: functional; outline: as §1
[4] = Cytotoxicity against human HUVEC cells assessed as cell viability at 9 to 150 uM after 48 hrs by MTT assay relative to control; format: cell-based; conditions: read-out: Activity; outline: as §1
Putative nitroreductase [5] = target: T1, Putative nitroreductase (Staphylococcus saprophyticus subsp. saprophyticus (strain ATCC 15305 / DSM20229 / NCIMB 8711 / NCTC 7292 / S-41), UniProt Q4A0P1); assay: Substrate activity at Staphylococcus saprophyticus nitroreductase NtrB assessed as enzyme specific activity using NADH as cofactor in Tris-Cl buffer at pH 7.5 by HPLC analysis; format: ADME
T1 sequence (Q4A0P1 whole entry): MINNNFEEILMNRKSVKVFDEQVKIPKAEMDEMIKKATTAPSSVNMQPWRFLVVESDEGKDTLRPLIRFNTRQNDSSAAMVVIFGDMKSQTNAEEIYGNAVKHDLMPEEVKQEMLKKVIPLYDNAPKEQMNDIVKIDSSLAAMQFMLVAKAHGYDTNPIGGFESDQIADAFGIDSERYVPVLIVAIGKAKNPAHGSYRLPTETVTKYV

Putative nitroreductase [6] = target: T1, Putative nitroreductase; assay: Substrate activity at Staphylococcus saprophyticus nitroreductase NtrB assessed as Kcat/Km using NADH as cofactor in Tris-Cl buffer at pH 7.5 by HPLC analysis relative to CB1954/NfsB; format: ADME
Putative nitroreductase [7] = target: T1, Putative nitroreductase; assay: Substrate activity at Staphylococcus saprophyticus nitroreductase expressed in Escherichia coli BL21 (DE3) assessed as retention time by HPLC analysis; format: ADME
PC-3 [8] = assay: Cytotoxicity against human PC3 cells assessed as cell viability at 9 to 150 uM after 48 hrs by MTT assay relative to control; format: functional; outline: as §1
PC-3 [9] = assay: Cytotoxicity against human PC3 cells assessed as reduction in cell viability after 48 hrs by SRB assay; format: functional, cell-based
Outline: (§2)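 Compounds were reduced outside the cells by purified His-tag (Ni column) Ssap-NtrB. The reaction mix held 600 µM NADH and compound (150, 39, 9 µM, or 180, 18, 1.8 nM) and was applied to PC-3 cells. Controls were compound alone in 25 mM Tris/HCl pH 7.5, and enzyme alone at 31 µg/mL. After 48 h, SRB absorbance was read at 492 nm and converted to % viability.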

PC-3 [10] = assay: Cytotoxicity against human PC3 cells assessed as cell viability at 9 to 150 uM after 24 hrs by MTT assay relative to control; format: functional; outline: as §1
Hep 3B2 [11] = assay: Cytotoxicity against human Hep3B cells assessed as cell viability after 48 hrs by MTT assay; format: functional, cell-based; outline: as §1
PC-3 [12] = assay: Cytotoxicity against human PC3 cells […] Staphylococcus saprophyticus nitroreductase NtrB assessed as reduction in cell viability in presence of NADH as cofactor after 48 hrs by SRB assay; format: functional, cell-based; conditions: PC-3, 48 h; outline: as §2
PC-3 [13] = assay: Cytotoxicity against human PC3 cells […] Staphylococcus saprophyticus nitroreductase NtrB assessed as cell viability at 150 uM in presence of NADH as cofactor after 48 hrs by SRB assay relative to control; format: functional; conditions: PC-3, 48 h, read-out: Activity; outline: as §2
[14] = substrate: O=[N+]([O-])c1ccc(Nc2ccc3ccccc3c2)c([N+](=O)[O-])c1; assay: Substrate activity at Staphylococcus saprophyticus nitroreductase NtrB assessed as Km using NADPH as cofactor in Tris-Cl buffer at pH 7.5 by HPLC analysis; format: ADME
[15] = substrate: O=[N+]([O-])c1ccc(N2CCCCC2)c([N+](=O)[O-])c1; assay: (§3) Substrate activity at Staphylococcus saprophyticus nitroreductase NtrB assessed as Km using NADH as cofactor in Tris-Cl buffer at pH 7.5 by HPLC analysis; format: ADME
[16] = substrate: O=[N+]([O-])c1ccc(N2CCOCC2)c([N+](=O)[O-])c1; assay: as §3; format: ADME
[17] = substrate: O=C(CC(F)(F)F)Nc1cc(N2CCOCC2)c([N+](=O)[O-])cc1[N+](=O)[O-]; assay: as §3; format: ADME
[18] = substrate: CCC(=O)Nc1cc(N2CCOCC2)c([N+](=O)[O-])cc1[N+](=O)[O-]; assay: as §3; format: ADME
[19] = substrate: Nc1ccccc1Nc1ccc([N+](=O)[O-])cc1[N+](=O)[O-]; assay: as §3; format: ADME
[20] = substrate: O=[N+]([O-])c1cc([N+](=O)[O-])c(Nc2ccc(S(=O)(=O)O)cc2)cc1Nc1ccc(S(=O)(=O)O)cc1; assay: as §3; format: ADME
[21] = substrate: NC(=O)c1cc(N2CC2)c([N+](=O)[O-])cc1[N+](=O)[O-]; assay: Substrate activity at Bacillus amyloliquefaciens nitroreductase ywrO assessed as Km using NADPH as cofactor in sodium phosphate buffer at pH 7.5 by HPLC analysis; format: ADME

With `CCC(=O)Oc1cc(N2CCOCC2)c([N+](=O)[O-])cc1[N+](=O)[O-]` the viability at 24 h, up to 150 µM [1] was 51 to 80%, the Activity (Hep 3B2 [2]) was >80% and the Activity (Hep 3B2 [3]) was >80%. For the same molecule, the viability at 48 h, up to 150 µM [4] was 51 to 80%.

With `O=C(CC(F)(F)F)Nc1cc(N2CCOCC2)c([N+](=O)[O-])cc1[N+](=O)[O-]` the viability at 24 h, up to 150 µM [1] was > 80%, the Activity (Putative nitroreductase [5]) was 0.99 U/mg and the “fold change (FC)” value (Putative nitroreductase [6]) was 4.73. For the same molecule, the Retention_time (Putative nitroreductase [7]) was 21.8 min, the Activity (Hep 3B2 [2]) was 51 - 80% and the Activity (Hep 3B2 [3]) was 51 - 80%. The viability at 48 h, up to 150 µM [4] was 51 to 80%.

In the case of `CN(C)C(=O)Oc1cc(N2CCOCC2)c([N+](=O)[O-])cc1[N+](=O)[O-]`, the viability at 24 h, up to 150 µM [1] is reported as 51 to 80%, the Retention_time (Putative nitroreductase [7]) is reported as 19.28 min and the Activity (Hep 3B2 [2]) is reported as >80%. The Activity (Hep 3B2 [3]) was >80% and the viability at 48 h, up to 150 µM [4] was 51 to 80%.

In the case of `O=[N+]([O-])c1ccc(N2CCCCC2)c([N+](=O)[O-])c1`, the viability at 24 h, up to 150 µM [1] is reported as > 80%, the Activity (PC-3 [8]) is reported as >80% and the Activity (Putative nitroreductase [5]) is reported as 0.49 U/mg. The Activity (PC-3 [9]) was “inactive”, the Activity (PC-3 [10]) was >80% and the Retention_time (Putative nitroreductase [7]) was 24.21 min. The Activity (Hep 3B2 [2]) was 51 - 80%, the viability at 48 h, up to 150 µM [4] was 51 to 80% and the IC50 (Hep 3B2 [11]) was 50.3 µM.

With `O=[N+]([O-])c1ccc(N2CCCC(O)C2)c([N+](=O)[O-])c1` (configuration not stated) the viability at 24 h, up to 150 µM [1] was > 80%, the IC50 (PC-3 [12]) was 150 µM and the Activity (PC-3 [9]) was “inactive”. The viability at 150 µM (PC-3 [13]) was 50%, the Retention_time (Putative nitroreductase [7]) was 14.9 min and the Activity (Hep 3B2 [2]) was >80%. The Activity (Hep 3B2 [3]) was >80% and the viability at 48 h, up to 150 µM [4] was > 80%.

For `COc1cccc(Nc2ccc([N+](=O)[O-])cc2[N+](=O)[O-])c1`, the viability at 24 h, up to 150 µM [1] was > 80%, the IC50 (PC-3 [12]) was > 150 µM and the Activity (PC-3 [8]) was >80%. The Activity (PC-3 [9]) was “inactive”, the viability at 150 µM (PC-3 [13]) was 50% and the Activity (PC-3 [10]) was >80%. For the same molecule, the Retention_time (Putative nitroreductase [7]) was 18.56 min, the Activity (Hep 3B2 [2]) was >80% and the Activity (Hep 3B2 [3]) was >80%. The viability at 48 h, up to 150 µM [4] was > 80%.

In the case of `Nc1ccccc1Nc1ccc([N+](=O)[O-])cc1[N+](=O)[O-]`, the viability at 24 h, up to 150 µM [1] is reported as > 80%, the IC50 (PC-3 [12]) is reported as 15 µM and the Activity (PC-3 [8]) is reported as >80%. For the same molecule, the Activity (PC-3 [9]) was “inactive”, the Activity (PC-3 [10]) was >80% and the “fold change (FC)” value (Putative nitroreductase [6]) was 0.41. For the same molecule, the Retention_time (Putative nitroreductase [7]) was 16.85 min, the Activity (Hep 3B2 [2]) was >80% and the Activity (Hep 3B2 [3]) was >80%. For the same molecule, the viability at 48 h, up to 150 µM [4] was > 80%.

In the case of `O=[N+]([O-])c1ccc(NC2CCCCC2)c([N+](=O)[O-])c1`, the viability at 24 h, up to 150 µM [1] is reported as > 80%, the IC50 (PC-3 [12]) is reported as > 150 µM and the Activity (PC-3 [8]) is reported as >80%. The Activity (PC-3 [9]) was “inactive”, the viability at 150 µM (PC-3 [13]) was 50% and the Activity (PC-3 [10]) was >80%. The Retention_time (Putative nitroreductase [7]) was 20.58 min, the Activity (Hep 3B2 [2]) was >80% and the Activity (Hep 3B2 [3]) was >80%. The viability at 48 h, up to 150 µM [4] was > 80%.

B1: Putative nitroreductase (Staphylococcus saprophyticus subsp. saprophyticus ATCC 15305 = NCTC 7292) (protein)
chain: T1 sequence (Q4A0P1 whole entry)
Molecule B1 has a Km [14] of 15.7 µM, a kcat [14] of 0.1 s⁻¹ and a kcat/Km [14] of 8270 M⁻¹ s⁻¹. For the same molecule, the Km [15] was 104 µM, the kcat [15] was 0.404 s⁻¹ and the kcat/Km [15] was 3900 M⁻¹ s⁻¹. For the same molecule, the Km [16] was 444 µM, the kcat [16] was 3.1 s⁻¹ and the kcat/Km [16] was 6970 M⁻¹ s⁻¹. The Km [17] was 9.95 µM, the kcat [17] was 0.234 s⁻¹ and the kcat/Km [17] was 26500 M⁻¹ s⁻¹. It also gave a Km [18] of 14 µM, a kcat [18] of 0.37 s⁻¹ and a kcat/Km [18] of 26500 M⁻¹ s⁻¹. The Km [19] was 137 µM, the kcat [19] was 0.315 s⁻¹ and the kcat/Km [19] was 2300 M⁻¹ s⁻¹. It also gave a Km [20] of 255 µM, a kcat [20] of 3.4 s⁻¹ and a kcat/Km [20] of 13300 M⁻¹ s⁻¹.

B2: Nitroreductase (Bacillus amyloliquefaciens) (protein)
chain: MKVLVLAVHPDMENSAVNKAWAEELKKHDELTVRELYKEYPDGQIDAEKERQLCEQYDRIVFQFPLYWYSAPPLLKTWMDHVLSYGWAYGSKGKALHGKELMLAVSVGAGEDAYQAGGSNHFTLSELLRPFQAMANFTGMTYLPAFALYGVNGADATDIHDNAKRLAAYIKKSF
Work on B2 yielded a Km [21] of 618 µM, a kcat [21] of 8.2 s⁻¹ and a kcat/Km [21] of 13300 M⁻¹ s⁻¹.
